Measurements taken from the M2OR odorant receptor database.

Target: T1, OR2C1 (Homo sapiens) (UniProt O95371)
T1 sequence (whole entry): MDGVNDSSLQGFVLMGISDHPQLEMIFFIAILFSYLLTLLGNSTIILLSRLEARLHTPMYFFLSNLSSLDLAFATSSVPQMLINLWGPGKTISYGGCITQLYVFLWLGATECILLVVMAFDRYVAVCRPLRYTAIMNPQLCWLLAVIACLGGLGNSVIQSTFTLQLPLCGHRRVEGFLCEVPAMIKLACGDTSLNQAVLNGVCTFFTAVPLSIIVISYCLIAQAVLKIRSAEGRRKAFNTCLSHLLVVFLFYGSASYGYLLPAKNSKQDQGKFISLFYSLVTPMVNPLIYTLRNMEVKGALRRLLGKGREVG
Conditions: stereoisomer not certain
In short: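 Values were gathered from published papers (main text and supplementary material), with extra details requested from the original authors when needed, and checked for typos and inconsistencies. Each receptor–molecule pair is called responsive (active) if the original authors judged the measured signal statistically different from baseline, and non-responsive (inactive) otherwise. Assay methods varied by source, often transient mammalian cell-line luciferase assays. Recorded details include cell line, G-protein, co-transfected protein and tags.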

Odorant receptor agonist call, inactive:
CCCCCO
CCCCCCC(C)=O
O=C1CCOc2ccccc21
C=CCOC(=O)CCCCCC
CCOC(=O)C(C)C
CCCC(C)=O
CCCCCCCCO
CCCCCCCCCC(=O)[O-].[H+]
CC(=O)Oc1ccccc1
CCC(C(=O)O)c1ccccc1 (centres undefined)
CCCCOC=O
CCCCCCCO
CC12CCC(CC1=O)C2(C)C (centres undefined)
CCCCCCCCC(=O)O
CCCCC(=O)O
CCCCCCCCCO
CCCC(=O)C(C)=O
c1ccccc1
CCCCCCCC(C)=O
O=C1Cc2ccccc2O1
CCCCCC=O
O=C(c1ccccc1)c1ccccc1
CCCCCCCCCCO
CCCCCC(=O)CC
CCCCCCOC(C)=O
CC(C)=CCCC(C)CCO (centres undefined)
C=C(C)C1CCC(C)C(=O)C1 (centres undefined)

Odorant receptor agonist call, active:
CCCCCCCCCS
CCCCCCCCS
